# Compound activity from PubChem BioAssay.
# Many of the other results were omitted from the sample, so hits are more common in it than they were.
# ROMK mod – ROMK potassium channel modulators, primary screen, cell-based, thallium flux, MLSMR library. AID 1918, 2009. ATP-sensitive inward rectifier potassium channel 1 (Homo sapiens), P48048. Tet-inducible ROMK, thallium flux fluorescence; actives lie on both sides. 130,000 compounds, 2% hits. B-score at 10 µM;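 active = signal ratio slope over the read window, or its plate-corrected B-score, at least 3 SD from the plate mean, either direction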;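 note: B-score of the F/F0 ratio slope over 7 to 12 s after thallium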
# Target sequence (P48048 whole entry, looked up): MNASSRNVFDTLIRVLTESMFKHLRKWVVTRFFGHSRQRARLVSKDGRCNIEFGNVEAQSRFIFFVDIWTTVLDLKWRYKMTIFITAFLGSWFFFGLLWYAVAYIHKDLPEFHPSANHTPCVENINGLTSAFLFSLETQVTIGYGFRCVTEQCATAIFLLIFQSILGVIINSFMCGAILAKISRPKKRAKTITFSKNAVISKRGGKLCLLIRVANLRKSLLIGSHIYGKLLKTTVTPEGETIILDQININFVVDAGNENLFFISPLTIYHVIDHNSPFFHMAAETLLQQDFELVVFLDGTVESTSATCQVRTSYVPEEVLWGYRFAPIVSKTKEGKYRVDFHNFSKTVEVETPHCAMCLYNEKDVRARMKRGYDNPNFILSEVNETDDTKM
# Biofilm kill mix – clotrimazole potentiators killing C. albicans biofilm, primary screen, 4-compound mixtures. 120,000 compounds, 0.02% hits. C. albicans biofilm persisters + clotrimazole, fluorescence viability; primary screen in compound mixtures of four per well. AID 1242, 2008. inhibition, % at 7.6 µM;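 active = inhibition above 30.3% in the primary screen of four-compound pools, then above 30% when the compound was retested; inconclusive = passed the primary limit but could not be retested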;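 note: compounds exposed to preformed 24 h biofilms for 48 h; 0% = untreated biofilm control and 100% = clotrimazole plus chlorhexidine kill blank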
#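 Incubation: 24 h biofilm formation, then 48 h compound exposure, 37 °C | Material: C. albicans biofilms | Buffer or medium: RPMI/MOPS medium, pH 7.0 | Measured by: 2-h Alamar Blue fluorescence, 535/590 nm excitation/emission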
# Pf gamet viab – late stage P. falciparum gametocyte viability inhibitors, primary screen, ATP luminescence, HTS; P. falciparum stage V gametocytes, 24 h; 150,000 compounds, 0.065% hits; AID 743093, 2013; inhibition, % at 10.9 µM;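 active = inhibition above the mean plus 3 SD of compounds within the control limits, set per campaign, cut at about 38% in these data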;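 note: 0% = DMSO wells and 100% = medium only without gametocytes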
# ROMK retest – ROMK channel modulator hit retest, confirmation, cell-based, thallium flux, duplicate, resupplied hits. 3,000 compounds, 54% hits. normalized thallium flux (F/F0 slope) at 10 µM. fluorescence ratio; hits give low values. shares compounds with ROMK mod. AID 1917, 2009;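 active = Flux at 10 µM at least 3 SD below or above vehicle control mean in one or both replicates; inconclusive = no clear call, values can overlap the other calls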
# * = called active by the depositor; u = inconclusive; x = no result given.
SMILES,ROMK mod,Biofilm kill mix,Pf gamet viab,ROMK retest
COc1cc(C(=O)N/N=C/c2sccc2C)cc(OC)c1OC,5.1*,10,12,u
FC(F)(F)COc1ccc(-c2nnc(SCc3ccccc3)o2)cn1,x,13,-21,x
CCS(=O)(=O)c1ccc(O)c(NC(=O)Nc2cccc3ccccc23)c1,-1.2,10,-3,x
Cn1c(=O)c2c(nc(N3CCN(Cc4ccccc4)CC3)n2CCCc2ccccc2)n(C)c1=O,x,x,x,0.058*
CC(C)N(CCn1c(=S)[nH]c2ccccc2c1=O)C(C)C,3.2*,x,-35,0.068*
Cn1cccc1C(=O)C(=O)Nc1ccc(F)c(F)c1,-0.15,2,-9,x
CCC(=O)N=c1ccn(C2=Nc3ccccc3NC2=C(C#N)C#N)cc1,-0.51,14,-32,x
CCOC(=O)c1c(CSc2ccccc2)n(C)c2cc(Br)c(OC)c(O)c12,x,x,1,x
CN(C)/C=C(\C#N)C(=O)Nc1ccc(O)cc1F,0.8,9,-12,x
Cc1ccc(S(=O)(=O)N2CCN(C(=O)CN3CCCCC3)C2C(C)C)cc1 (stereo not drawn),0.29,x,x,x
Cc1ccc(-n2c(C)cc(C3N=C(N)Nc4nc5ccccc5n43)c2C)c(C)c1 (stereo not drawn),x,x,-7,0.047*
NC(=O)CC(NC(=O)Cc1ccc(Cl)cc1)c1ccc(NCCN2CCOCC2)c([N+](=O)[O-])c1 (stereo not drawn),x,x,5,x
O=C(CCCSc1nc2ccccc2[nH]1)Nc1nnc(C2CC2)s1,-0.37,12,0,x
O=C(O)Cc1ccc(O)c(O)c1,x,15,x,x
OCC1(Cc2ccc(Cl)cc2)CCN(Cc2ccc(Oc3ncccn3)cc2)CC1,-0.0044,16,0,x
COc1ccc(/C=C2/SC(c3ccc(C)cc3)=NC2=O)cc1OC,-3.2*,x,x,0.053*
NS(=O)(=O)c1ccc(NC(=O)COC(=O)C2(c3ccccc3F)CCCC2)cc1,x,14,-13,x
O=C(Cn1ncc(Cl)c(Cl)c1=O)N1CCN(Cc2ccccc2)CC1,-1.1,17,x,x
CC(C)C1CC(CCNCc2ccc(N(C)C)cc2)(c2ccccc2)CCO1 (stereo not drawn),x,14,-5,0.048*
CCCCCCCCNC(=O)/C(C#N)=C/c1ccc(SC)cc1,-0.02,14,-6,x
N#CC1=C(N)C(C#N)(C#N)[C@H](c2ccncc2)[C@H]2CC3(CC=C12)OCCO3,-3.8*,x,32,u
CN(C)c1ccc(P(=O)(OC2CCCCC2)C(O)c2ccncc2)cc1 (stereo not drawn),x,19,-26,x
CCc1ccc(NC(=O)C(C)OC(=O)c2cc(=O)[nH]c3ccc(S(=O)(=O)Nc4ccc(F)cc4)cc23)cc1 (stereo not drawn),-0.15,-3,-22,x
O=C(NC(=S)NNC(=O)[C@H]1C[C@@H]1c1ccccc1)c1cccc(F)c1,x,18,7,x
C=CCOC(=O)c1sc(NC(=O)c2ccc(OC)cc2)nc1C,-0.085,-9,-7,x
SMILES,ROMK mod,Biofilm kill mix,Pf gamet viab,ROMK retest
COc1ccccc1OCCN(C#N)c1nc(N(C)C)nc(N(C)C)n1,x,26,21,x
CCOc1cc(C(=O)Nc2ccc(N3CCOCC3)cc2)cc(Br)c1OC,3.8*,18,2,0.081
CN(C)CCNS(=O)(=O)c1ccc(N2CCN(c3ccc(F)cc3)CC2)c([N+](=O)[O-])c1,-4*,2,5,0.064*
CN(C)CCCNC(=O)/C(=C/c1ccc(-c2ccc([N+](=O)[O-])cc2)o1)NC(=O)c1ccccc1,x,x,5,x
COc1cccc(N2CCN(c3ncnc4c3cnn4-c3ccc(C)cc3C)CC2)c1,x,x,x,0.071
Cc1ccccc1CSc1nnc(-c2cnccn2)n1C,x,18,6,x
COc1cc(S(=O)(=O)Nc2c(C)cc(C)cc2C)ccc1Cl,0.14,x,-39,x
COc1cccc(/C(O)=C/c2nc3ccc(C(=O)NCCc4ccc(Cl)cc4)cc3[nH]c2=O)c1,x,4,-21,x
Cc1sc(N)c(C(=O)c2ccccc2)c1C,0.24,6,2,x
O=C(CCn1c(=S)oc2ccccc21)N1CCCCC1,-0.31,15,-8,x
CCN(CCNC(=O)C1CCCN(Cc2nc(-c3ccc(OC)cc3)oc2C)C1)c1ccccc1 (stereo not drawn),-3.9*,x,-5,0.059*
Cc1ccc2[nH]c(=O)c(CN(Cc3ccccc3)C(=S)NCCCN(C)C)cc2c1,-3.2*,10,-14,u
CCNC(=O)CC1C(=O)N(CC)C(=S)N1NC(=O)c1cccnc1 (stereo not drawn),x,7,-13,x
CCCCN1C(N)=NC[C@@H]1CCCCN,x,x,-1,x
CN1CCN(C(=O)C2=C[C@@H](c3coc4ccccc4c3=O)C[C@@H](OCCCCO)O2)CC1,x,19,-7,x
COc1ccc(CC(=O)NNC2=Nc3cccc4cccc2c34)cc1OC,-0.019,15,1,x
